CHOP inhibitor – blocks CHOP induction under ER stress | inhibition, % at 10 µM | CHO-K1 CHOP-promoter luciferase, tunicamycin-induced, 15-18 h | 220,000 tested, 3.8% active;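 active = compounds that reduced the stress-induced luciferase reporter signal by more than about 70% of percent inhibition, limit read from the data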;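 also: 0% = tunicamycin plus vehicle and 100% = wells without tunicamycin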
Arbovirus anti – blocks arbovirus infection. 200,000 tested, 0.37% active. inhibition, % at 10 µM. arbovirus infection cell-based antiviral screen; in the data active = inhibition above about 30%
PKD1 inh – inhibitors of human PKD1 kinase; Q15139; 200,000 tested, 0.056% active; inhibition, % (no concentration beside the values); PKD1 kinase fluorescence polarization assay; AID 797
Wee1 stabilizer – blocks degradation of human Wee1 kinase. 220,000 tested, 1.2% active. P30291. HeLa Luc-Wee1K328M stability, luciferase luminescence; 100% = proteasome inhibitor MG132 effect. AID 1321. reporter increase, % at 5 µM;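 active = activation above the mean of all tested compounds plus 3 SD, set per screening run, cut at about 8.8% in these data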;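 also: cells exposed to compound for 20 h before luminescence read; 0% = DMSO alone and 100% = MG132 at 30 µM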
Target sequence (P30291 whole entry K328M): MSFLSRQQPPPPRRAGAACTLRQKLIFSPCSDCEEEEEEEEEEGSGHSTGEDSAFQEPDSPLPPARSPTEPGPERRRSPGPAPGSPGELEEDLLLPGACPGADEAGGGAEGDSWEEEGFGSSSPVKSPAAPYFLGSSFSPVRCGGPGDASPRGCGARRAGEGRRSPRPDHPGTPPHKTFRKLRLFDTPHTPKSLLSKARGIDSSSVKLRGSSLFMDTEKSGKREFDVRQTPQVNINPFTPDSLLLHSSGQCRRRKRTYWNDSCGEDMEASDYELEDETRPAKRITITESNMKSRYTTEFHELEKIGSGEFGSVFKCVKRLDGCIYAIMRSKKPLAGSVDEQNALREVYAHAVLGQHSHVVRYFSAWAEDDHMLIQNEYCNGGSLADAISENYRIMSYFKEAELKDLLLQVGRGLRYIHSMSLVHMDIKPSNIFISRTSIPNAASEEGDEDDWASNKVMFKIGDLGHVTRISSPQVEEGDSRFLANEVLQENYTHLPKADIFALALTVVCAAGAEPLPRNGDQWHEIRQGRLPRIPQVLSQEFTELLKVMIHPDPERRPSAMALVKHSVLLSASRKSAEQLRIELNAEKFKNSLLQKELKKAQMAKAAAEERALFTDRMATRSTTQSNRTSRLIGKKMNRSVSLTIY
Rad51 HR inh – blocks human Rad51 in homologous recombination; Q06609; hRad51 DNA strand exchange, fluorescence dequenching; inhibition, % at 10 µM; 200,000 tested, 0.085% active;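 active = inhibition above 40% at the single screening dose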;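 also: 0% = DMSO control wells and 100% = blanks with heterologous ssDNA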
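Material: hRad51 filaments on single-stranded DNA; Reagent: Donor/quencher-labelled 47-bp dsDNA substrate; Compound: 10 µM final, single point; Schedule: 37 °C 15-min filament assembly, 30-min compound preincubation, 15-min exchange; Technique: FRET fluorescence, excitation 485 nm, emission 520 nm; Benchmarks: control wells and blank wells on each plate.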
L major viab – inhibitors of Leishmania major promastigote growth; inhibition, % at 10 µM; Leishmania major promastigotes, resazurin fluorescence viability; 200,000 tested, 9% active; AID 1063;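 also: promastigotes grown with compound for 44 hours at 28 °C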
* marks the source's active call; other numbers are inactive results; nt = no result shown. This is a sample that favours compounds with a hit; in the whole collection about 12% have one here. Rule as the data show it, unless noted: active = inhibition above about 50%; inactive = the rest.

SMILES | CHOP inhibitor | Arbovirus anti | PKD1 inh | Wee1 stabilizer | Rad51 HR inh | L major viab
Cc1ccc(NC(CNS(=O)(=O)c2ccc(Cl)cc2)c2ccccc2)cc1 (configuration not stated) | 104* | -38 | 8 | 2 | 1 | 53*
CNC(=S)N/N=C1\CC(c2ccccc2)Oc2ccccc21 (configuration not stated) | 15 | -5 | 11 | 0 | 30 | 11
CN(C)c1ccc(/C=C/c2ccncc2)cc1 | 33 | -11 | -4 | 5 | -3 | 0
C/C(=N\Nc1ccc(C(F)(F)F)cn1)c1ccc(S(=O)(=O)NCc2ccco2)cc1 | 50 | 1 | 5 | 8 | 8 | 75*
CCN1CCN(c2ncnc3c2c(-c2ccccc2)cn3-c2ccc(F)cc2)CC1 | -12 | 3 | -8 | 1 | 9 | 86*
O=C(N/N=C/c1ccc([N+](=O)[O-])o1)c1cn(-c2ccccc2)nc1-c1ccccc1 | 95* | -30 | -6 | 2 | nt | 97*
CNC(=O)C(=O)NCC1OCCN1S(=O)(=O)c1ccc2c(c1)OCCO2 (configuration not stated) | 18 | 2 | 0 | -3 | 5 | -2
Cc1cccc(N2CCN(C(=O)c3ccncc3)CC2)c1C | nt | 1 | -3 | 3 | -4 | -5
COc1cc2c(cc1NC(=O)COC(=O)[C@@H](NS(=O)(=O)c1cccc(Cl)c1)C(C)C)oc1ccccc12 | 21 | 4 | -13 | 4 | 9 | 62*
Cc1cc(C(=O)NNc2ccc(F)cc2)no1 | -7 | nt | nt | -1 | 11 | nt
CCOc1ccc(NC(=O)CN2CCN(C3c4ccccc4-c4ccccc43)CC2)cc1 | 44 | 11 | 0 | 1 | 5 | 90*
N=c1n(Cc2ccc(Cl)cc2)c2ccccc2n1CC(O)COc1ccccc1 (configuration not stated) | 83* | -35 | 9 | 2 | -5 | 100*
O=C(Nc1ccncc1)c1cc(F)cc(F)c1 | 1 | -5 | -11 | -1 | 5 | 19
O=C(c1ccc(S(=O)(=O)N2CCCC2)cc1)N1CCN(Cc2ccc3c(c2)OCO3)CC1 | 31 | 1 | -2 | 1 | 15 | 94*
Cc1cc(Nc2cccc(F)c2)nc(-c2ccccc2O)n1 | 51 | 11 | 6 | 0 | -5 | 15
CCOC(=O)c1ccc(NC(=S)N(Cc2cccnc2)Cc2ccco2)cc1 | 16 | 17 | -3 | 0 | 10 | 100*
Cc1ccc2nc(N3CC(=O)Nc4ccccc43)nc(-c3ccccc3)c2c1 | 89* | -7 | -7 | 9.6* | -1 | 7
CCOC(=O)N1CCN(C(=O)c2oc3ccc(S(=O)(=O)N4CC(C)CC(C)C4)cc3c2C)CC1 (configuration not stated) | 52 | -15 | -4 | 0 | 1 | 40
COc1cc(-c2nc(-c3ccccc3)c(-c3ccc(F)cc3)[nH]2)cc2c1OCO2 | 70* | -5 | -4 | 3 | -2 | 17
O=C(c1cc(COc2ccc3ncccc3c2)on1)N1CCC(O)CC1 | 22 | 10 | -7 | 1 | -117 | 9
CCC(C)N(C)Cc1cccc(C2(O)CCN(S(=O)(=O)c3ccc(F)cc3)CC2)c1 (configuration not stated) | 17 | 3 | 8 | -3 | -3 | 100*
FC(F)(F)c1ccc(-c2noc(CN3CCCN(C4CCCCC4)CC3)n2)cc1 | 7 | 8 | 9 | 1 | -1 | 84*
Clc1cccc(-c2nnc(SCc3nc4ccccc4[nH]3)n2Cc2ccco2)c1 | 35 | -7 | -8 | -2 | -5 | 16
CCOC(=O)c1c(C)[nH]c(C(=O)N2CCCC(C(=O)c3ccccc3OC)C2)c1C (configuration not stated) | -19 | nt | nt | 1 | nt | nt
Cc1ccsc1/C=C/c1ccc2cccc(O)c2n1 | 38 | -17 | -1 | 1 | -3 | 98*
SMILES | CHOP inhibitor | Arbovirus anti | PKD1 inh | Wee1 stabilizer | Rad51 HR inh | L major viab
COc1ccc(N(CCCN2C(=O)c3cccc4cccc(c34)C2=O)C(=O)c2cccnc2)cc1 | -5 | 11 | -7 | 1 | -2 | 51*
COc1ccccc1N1CCN(C2CCN(C(=O)COc3ccccc3)CC2)CC1 | 10 | 2 | 0 | -2 | 1 | -4
c1ccc(C(c2ccccc2)c2noc(CN3CCN(C4CCCC4)CC3)n2)cc1 | 9 | -23 | -7 | 2 | 10 | 84*
CCn1c(/C=C/N(C(C)=O)c2ccccc2)[n+](CCCS(=O)(=O)[O-])c2cc(Cl)c(Cl)cc21 | 17 | 3 | 0 | 3 | -4 | 0
COc1ccccc1-c1nnc(SC(C)C(=O)O)n1-c1ccccc1 (configuration not stated) | -13 | 4 | -11 | 1 | -106 | -6
Cc1ccccc1NC(=O)C1CCN(C2=NS(=O)(=O)c3ccccc32)CC1 | -10 | 0 | 0 | 10* | 9 | -1
O=C(N/N=C\c1ccc([N+](=O)[O-])s1)c1cncc(Br)c1 | 95* | -42 | 1 | -2 | -4 | 100*
Cc1ccc(C(C)C)cc1NC(=O)Nc1ccc([N+](=O)[O-])cc1 | 106* | nt | nt | 2 | -2 | nt
CCOC(=O)c1nc2c(ccc3ccccc32)cc1C | 24 | nt | nt | 0 | 12 | nt
COc1c(F)c(F)c(C(=O)Nc2ccc(NC(=O)c3ccco3)cc2)c(F)c1F | 80* | -18 | -5 | -2 | 0 | 64*
Cc1cc([N+](=O)[O-])nn1CC(=O)NCc1nc2ccccc2[nH]1 | -6 | 9 | -3 | 2 | 0 | 7
Brc1csc(/C=N/Nc2nc3ccccc3s2)c1 | 68 | 10 | -3 | 8.9* | -6 | -1
CCN(Cc1cc(=O)n2ccsc2n1)c1cccc2ccccc12 | 34 | -24 | -11 | -1 | -19 | -2
O=C(CCn1c(=O)sc2ccccc21)NCCCn1ccnc1 | 18 | 30* | 1 | 4 | -6 | -4
O=C1OC(C(=O)O)Cc2ccccc21 (configuration not stated) | 5 | 7 | -15 | 1 | 3 | -4
Cn1c(OCc2cccnc2)nc2c1c(=O)n(Cc1ccc(F)cc1)c(=O)n2C | 21 | nt | nt | -2 | -2 | nt
O=C(Cn1c(=O)oc2cc(S(=O)(=O)N3CCOCC3)ccc21)N1CCc2ccccc2C1 | 9 | -5 | 0 | -4 | -6 | -3
Cn1c(NCCCN2CCOCC2)nc2c1c(=O)n(Cc1ccc(Cl)cc1)c(=O)n2C | 5 | 4 | -7 | 0 | 4 | 74*
Cc1ccc(N=Nc2c(=O)[nH]n3c(C)cc(C)nc23)cc1 | 26 | -8 | 1 | 11* | 0 | -4
CCC(=O)NC(=S)Nc1cccc(NC(=O)c2ccccc2)c1 | -7 | 0 | -8 | -1 | -4 | -1
CCc1ccc(OCC(O)CN2CCN(c3ccccc3)CC2)cc1 (configuration not stated) | 56 | -2 | -4 | 0 | 2 | 94*

Bioassay records: PubChem BioAssay, several laboratories
